Source: PubChem BioAssay (Broad Institute)
T cruzi growth-1: blocks T. cruzi growth in NIH3T3 culture; T. cruzi beta-gal in NIH3T3, GalScreen luminescence, 90 h; inhibition, % at 8.34 µM; 5.9% of 77,000 active;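 active means mean inhibition above about 93%, with at least 55% of replicates each passing it, limit read from the data, passing the limit was not always enough; inconclusive means only one of those two conditions holds; inactive means neither condition holds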
KDM4C inh: KDM4C (human) demethylase inhibition; Q9H3R0; GST-KDM4C 2-372, H3K9me3 peptide, LANCE TR-FRET; inhibition, % at 12.5 µM; 0.15% of 96,000 active;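 active means mean replicate inhibition above about 25%, with at least 55% of replicates also reaching it, limit read from the data, passing the limit was not always enough; inconclusive means only one of those two conditions met; inactive means neither condition met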
Target sequence (Q9H3R0 2-372 limits assumed): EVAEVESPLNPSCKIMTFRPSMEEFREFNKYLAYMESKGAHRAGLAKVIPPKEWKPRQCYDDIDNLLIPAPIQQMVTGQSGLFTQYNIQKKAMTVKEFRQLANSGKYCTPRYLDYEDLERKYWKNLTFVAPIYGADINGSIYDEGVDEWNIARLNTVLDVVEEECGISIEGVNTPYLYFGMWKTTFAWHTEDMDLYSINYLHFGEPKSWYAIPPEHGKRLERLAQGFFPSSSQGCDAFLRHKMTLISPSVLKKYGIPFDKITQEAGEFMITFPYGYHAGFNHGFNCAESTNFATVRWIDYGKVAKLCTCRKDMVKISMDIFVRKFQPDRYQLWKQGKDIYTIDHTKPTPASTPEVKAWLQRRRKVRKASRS
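Assay system: GST-GASC-1 enzyme fragment 2-372 | Amount: 10 nM enzyme | Medium: HEPES buffer, pH 7.5, plus ascorbate | Reagent: H3K9me3 peptide substrate, Fe(II), 2-oxoglutarate | Doses: Single-point compound screen | Incubation: 30 min demethylation and 1 h detection at room temperature | Measured by: LANCE TR-FRET, excitation 340 nm, emissions 618 and 671 nm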
IDH1 mut inh: inhibitors of human IDH1 R132H | O75874 | IDH1 R132H reductase, diaphorase/resazurin fluorescence, 60 min | 0.18% of 70,000 active | AID 624101 | inhibition, % at 10 µM; in the data active means inhibition above about 34%; inconclusive means no clear call, values can overlap the other calls; inactive means below about 11%;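 further: 0% = DMSO and 100% = no enzyme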
T cruzi growth-2: Trypanosoma cruzi proliferation inhibition; shares compounds with T cruzi growth-1; T. cruzi beta-gal in NIH3T3, GalScreen luminescence, 90 h; inhibition, % at 8.35 µM; 72% of 5,600 active;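 active means mean replicate inhibition above about 95% and at least 55% of replicates individually reaching it, limit read from the data; inconclusive means only one of the two criteria is met; inactive means neither criterion is met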
T cruzi growth-3: blocks T. cruzi growth in NIH3T3 host cells | inhibition, % at 2.09 µM | shares compounds with T cruzi growth-1 | AID 651740 | T. cruzi beta-gal in NIH3T3, GalScreen luminescence, 90 h | 21% of 5,600 active;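 active means mean inhibition above about 95%, with at least 55% of replicates also reaching it, limit read from the data; inconclusive means meets just one of the two conditions; inactive means meets neither condition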;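 further: plate controls were neutral control median for no effect and positive control median for full effect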
3T3 cytotox: cytotoxicity in mouse NIH/3T3 fibroblasts | shares compounds with T cruzi growth-1 | cytotoxicity (signal decrease), % at 8.35 µM | 14% of 5,600 active | AID 651742 | NIH/3T3 viability, CellTiter-Glo ATP luminescence, 90 h;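 active means mean signal decrease across replicates above about 35% based on untreated-well scatter, with enough replicates individually passing, limit read from the data; inconclusive means no rule stated though some were filed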;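 further: 0% = median of neutral control wells and 100% = median of positive control wells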
3T3 cytotox 2: cytotoxicity in mouse NIH/3T3 fibroblasts; AID 651744; shares compounds with T cruzi growth-1; 56% of 5,600 active; NIH/3T3 viability, CellTiter-Glo ATP luminescence, 90 h; inhibition, % at 24.9 µM;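 active means mean loss of cell viability signal at or above a set limit, and enough replicates individually reaching it; inconclusive means meets only the mean limit or only the replicate share; inactive means meets neither condition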;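 further: 0% = median of neutral control wells and 100% = median of positive control wells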
* hit, by the source's call; ? = inconclusive; nt = no result shown. The full list was thinned out, with hits kept by preference.

SMILES	T cruzi growth-1	KDM4C inh	IDH1 mut inh	T cruzi growth-2	T cruzi growth-3	3T3 cytotox	3T3 cytotox 2
CCCN1C[C@H](C)[C@H](OC)CN(C)C(=O)c2ccc(NC(=O)c3cccc(F)c3)cc2OC[C@H]1C	51	2	0	nt	nt	nt	nt
CCC(=O)N1CCCCN2[C@@H](CO)[C@H](c3ccc(/C=C/c4ccccc4)cc3)[C@@H]2C1	116*	-1	nt	106*	37	43*	105*
CC(C)C(=O)Nc1ccccc1C(=O)OCc1cccc([N+](=O)[O-])c1	nt	nt	0	nt	nt	nt	nt
CCNC(=O)[C@@H]1[C@@H](CO)[C@@H]2Cn3c(ccc(-c4ccc(OC)cc4)c3=O)[C@@H]2N1Cc1ccccc1	100*	4	nt	6	-25	-13	0
Cc1ccc(S(=O)(=O)N(C)C[C@@H]2OCCCC[C@@H](C)Oc3ccc(NC(=O)C4CCCCC4)cc3C(=O)N([C@@H](C)CO)C[C@H]2C)cc1	81	0	nt	nt	nt	nt	nt
Cc1ccccc1-c1nnc(SCC(=O)Nc2cccc(Br)c2)n1C	nt	nt	0	nt	nt	nt	nt
CC(C)NC(=O)N1[C@H](CO)[C@@H](c2ccc(C#CC3CCCC3)cc2)[C@@H]1C#N	99*	0	nt	103*	37	-7	11
C[C@@H]1CN([C@H](C)CO)S(=O)(=O)c2ccc(-c3ccccc3F)cc2O[C@H]1CN(C)S(C)(=O)=O	-24	0	-2	nt	nt	nt	nt
COC(=O)c1cc(OC)c(OC)cc1NC(=O)CSc1nc(C)cc(C(F)(F)F)c1C#N	nt	nt	0	nt	nt	nt	nt
Cc1ccc(NC(=O)c2ccco2)c(NC(=O)COc2ccccc2Cl)c1	nt	nt	0	nt	nt	nt	nt
Cc1ccc(S(=O)(=O)N(C)C[C@H]2Oc3cc(C#Cc4ccccc4)ccc3S(=O)(=O)N([C@@H](C)CO)C[C@@H]2C)cc1	nt	-2	0	nt	nt	nt	nt
C[C@@H]1CN([C@@H](C)CO)C(=O)c2cc(NC(=O)C3CCCCC3)ccc2O[C@@H](C)CCCCO[C@@H]1CN(C)S(=O)(=O)c1ccc(Cl)cc1	?	-1	nt	105*	51	-22	17
CN1c2ccc(C#Cc3cccnc3)cc2[C@@H]2[C@@H](CCN2S(=O)(=O)c2ccc(F)cc2)[C@H]1CO	85	-2	nt	nt	nt	nt	nt
Cc1ccc(-c2ccc([C@@H]3[C@H](CO)N4CCCCN(C(=O)Nc5ccccc5)C[C@@H]34)cc2)cc1	?	-3	nt	105*	106*	120*	105*
O=C(/C=C/c1ccc(O)cc1)OC[C@H]1O[C@@H](O[C@@H]2OC=C[C@H]3[C@H](O)[C@@H]4O[C@]4(CO)[C@@H]23)[C@H](O)[C@@H](O)[C@@H]1O	nt	nt	0	nt	nt	nt	nt
C/C=C/c1ccc2c(c1)O[C@@H](CN(C)C(=O)c1ccc3c(c1)OCO3)[C@@H](C)CN([C@@H](C)CO)S2(=O)=O	28	5	0	nt	nt	nt	nt
Cc1sc2nc(SCc3n[nH]c(=S)n3-c3ccccc3)[nH]c(=O)c2c1C	nt	nt	2	nt	nt	nt	nt
N#C[C@@H]1[C@H](c2ccc(C#Cc3ccc(F)cc3)cc2)[C@@H](CO)N1C(=O)C1CCC1	93	-3	nt	nt	nt	nt	nt
CSc1ccc(CN(CCO)CCO)cc1	nt	nt	0	nt	nt	nt	nt
C[C@@H]1CN([C@H](C)CO)C(=O)c2cc(NS(=O)(=O)c3ccc(Cl)cc3)ccc2O[C@@H](C)CCCCO[C@@H]1CN(C)S(=O)(=O)c1ccc(Cl)cc1	?	-1	nt	100*	112*	-13	?
N#C[C@H]1[C@@H](c2ccc(C#Cc3ccc(F)cc3)cc2)[C@H](CO)N1C(=O)C1CCC1	93	0	nt	nt	nt	nt	nt
CCCNC(=O)N1[C@H](CO)[C@@H](c2ccccc2)[C@@H]1CNC(=O)c1ccccc1	75	0	nt	nt	nt	nt	nt
COc1ccc(-c2nc(SCc3cc(Cl)ccc3OC)n[nH]2)cc1	nt	nt	-1	nt	nt	nt	nt
C[C@H]1CCCCO[C@H](CN(C)S(=O)(=O)c2ccccc2)[C@@H](C)CN([C@@H](C)CO)C(=O)c2cc(NS(=O)(=O)c3cccs3)ccc2O1	61	-2	0	nt	nt	nt	nt
C[C@@H]1CN([C@H](C)CO)C(=O)Cc2cc(NC(=O)Nc3cccc4ccccc34)ccc2O[C@@H]1CN(C)Cc1ccc(Cl)c(Cl)c1	?	-3	nt	108*	107*	44*	17
SMILES	T cruzi growth-1	KDM4C inh	IDH1 mut inh	T cruzi growth-2	T cruzi growth-3	3T3 cytotox	3T3 cytotox 2
COc1ccc(S(=O)(=O)N(C)C[C@@H]2Oc3cc(-c4cccc(F)c4)ccc3S(=O)(=O)N([C@@H](C)CO)C[C@@H]2C)cc1	nt	-3	0	nt	nt	nt	nt
C[C@@H]1CN([C@@H](C)CO)C(=O)c2cc(NC(=O)Nc3ccc(C(F)(F)F)cc3)ccc2O[C@H]1CN(C)S(=O)(=O)c1cccs1	?	0	-1	80	48	?	57*
Cn1c(=O)[nH]c(=O)c2c1ncn2CC(=O)NCc1ccccc1	nt	nt	2	nt	nt	nt	nt
CC(=O)N1CC[C@@H]2[C@H](CO)Nc3ccc(-c4cccc(F)c4)cc3[C@@H]21	66	-1	nt	nt	nt	nt	nt
O=C(c1ccc(F)cc1)N1CCCCN2[C@H](CO)[C@@H](c3ccc(C#CC4(O)CCCC4)cc3)[C@@H]2C1	78	-2	nt	nt	nt	nt	nt
O=C(C[C@@H]1C[C@H]2c3cc(NS(=O)(=O)c4ccc(F)cc4)ccc3O[C@H]2[C@H](CO)O1)NCc1ccc(Oc2ccccc2)cc1	47	-2	0	nt	nt	nt	nt
COc1ccc(Cl)cc1Nc1nc(N)nc(-c2cc3ccccc3o2)n1	nt	nt	0	nt	nt	nt	nt
O=C(Nc1cccc(F)c1)N1CCCCN2[C@H](CO)[C@@H](c3ccc(C#CC4CC4)cc3)[C@H]2C1	112*	-2	nt	107*	80	26	104*
Cc1cc(C(F)(F)F)nc(SCC(=O)Nc2ccccc2C(F)(F)F)n1	nt	nt	0	nt	nt	nt	nt
